According to ChEMBL document CHEMBL1795273, “Curcumin analogues as possible anti-proliferative & anti-inflammatory agents” (Eur J Med Chem, 2011):
Active and inactive are the calls of the source. The calls are words filed in the database; no cut-off is given here.

Legend:
NCI-H460 [1] = test: Cytotoxicity against human NCI-H460 cells after 48 hrs by sulforhodamine B assay; assay type: cell-based; settings: nci-h460, 48 h
Method in brief: (§1)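 Cells grown in RPMI 1640 with 5% heat-inactivated FCS, 2 mM L-glutamine and antibiotics, 37 °C, 5% CO2; viability >95% by trypan blue. Seeded 5.000-7.500 cells/well and preincubated 24 h. Compounds in DMSO added at 10-fold dilutions (100 to 0.01 µM) for 48 h. Fixed with cold TCA, SRB-stained, absorbance read at 530 nm. GI50, TGI and LC50 derived from three independent experiments, each in triplicate.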

MCF7 [2] = test: Cytotoxicity against human MCF7 cells after 48 hrs by sulforhodamine B assay; assay type: cell-based; settings: mcf7, 48 h; method in brief: as §1
SF-268 [3] = test: Antiproliferative activity against human SF268 cells after 48 hrs by sulforhodamine B assay; assay type: functional; settings: SF-268, 48 h
Method in brief: (§2)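 Cells grown in RPMI 1640 with 5% heat-inactivated FCS, 2 mM L-glutamine and antibiotics at 37 °C, 5% CO2; viability >95% by trypan blue. Seeded at 5.000-7.500 cells/well and preincubated 24 h. Compound in DMSO added at 10-fold dilutions (100 to 0.01 µM) for 48 h. TCA fixation, SRB staining, absorbance at 530 nm. GI50, TGI and LC50 derived. Three independent experiments, each in triplicate.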

MCF7 [4] = test: Antiproliferative activity against human MCF7 cells after 48 hrs by sulforhodamine B assay; assay type: functional; settings: MCF7, 48 h; method in brief: as §2
[5] = Lipophilicity, RM of the compound assessed by RPTLC; assay type: physicochemical
Method in brief: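 Determined by reverse-phase TLC with plates developed in mobile-phase-saturated closed tanks at 24 °C and spots detected under UV. RM = log[(1/Rf) − 1], from 10 individual Rf measurements.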

NCI-H460 [6] = test: Antiproliferative activity against human NCI-H460 cells after 48 hrs by sulforhodamine B assay; assay type: functional; settings: NCI-H460, 48 h; method in brief: as §2
Rattus norvegicus [7] = test: Antiinflammatory activity in carrageenan-induced Fischer-344 rat paw oedema at 0.01 mmol/kg, ip after 3.5 hrs; assay type: functional; settings: for inhibition in vivo at 10 µmol/kg: Fischer-344, ip
Method in brief: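 Fischer-344 rats (150–200g), both sexes, pregnant females excluded, 6–15 per group. Oedema induced in right hind paw by intradermal 0.1 mL 2% carrageenin in water. Compound given ip with the carrageenin, dissolved in water (HCl salt) or suspended with Tween 80 (bases). Euthanized at 3.5 h. Injected minus uninjected paw weight compared with water-treated controls as % inhibition. Mean of two experiments.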

[8] = target: Aldo-keto reductase family 1 member B1 (Rattus norvegicus) (UniProt P07943); test: Inhibition of ALR2 in Fischer-344 rat lens at 100 uM; assay type: tissue-based; settings: Lens of camera-type eye
Method in brief: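 Enzyme partially purified from lenses of Fischer-344 rats of both sexes. Lenses homogenized in cold water, spun at 10000 g, 0-4 °C, 15 min; supernatant precipitated at 40% ammonium sulphate saturation and spun again. Compound in 10% aqueous DMSO, tested at 100 µM. D,L-glyceraldehyde substrate; NADPH consumption read at 340 nm. At least triplicate.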

SF-268 [9] = test: Cytotoxicity against human SF268 cells after 48 hrs by sulforhodamine B assay; assay type: cell-based; settings: sf-268, 48 h; method in brief: as §1
[10] = Inhibition of soybean 5LOX assessed as conversion of sodium linoleate to 13-[…] acid; set-up: species or system Glycine max
Method in brief: (§3)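 Soybean lipoxygenase (1/9 × 10^-4 w/v in saline) incubated at room temperature with compound in DMSO and 0.1 mM sodium linoleate. Formation of 13-hydroperoxylinoleic acid followed at 234 nm. NDGA reference inhibitor. At least triplicate.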

Rattus norvegicus [11] = test: Toxicity in Fischer-344 rat assessed as ulcerogenicity at 0.2 mmol/kg, ip; assay type: organism-based; settings: in vivo
[12] = Therapeutic index, ratio of LC50 for human SF268 cells to GI50 for human SF268 cells; assay type: cell-based, SF-268; settings: read-out: TI
Method in brief: (§4)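 Index is LC50/GI50 from the 48 h SRB growth assay (100–0.01 µM, 10-fold dilutions). Where LC50 exceeded 100 µM, the highest concentration tested, it was taken as 100 µM.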

Glycine max = test: Inhibition of soybean 5LOX assessed as conversion of sodium linoleate to 13-[…] acid at 100 uM; method in brief: as §3
[13] = Therapeutic index, ratio of LC50 for human MCF7 cells to GI50 for human MCF7 cells; assay type: cell-based; settings: read-out: TI; method in brief: as §4
[14] = Therapeutic index, ratio of LC50 for human NCI-H460 cells to GI50 for human NCI-H460 cells; assay type: cell-based; settings: read-out: TI; method in brief: as §4

O=C1/C(=C/c2cccs2)CNC/C1=C\c1cccs1
LC50 (NCI-H460 [1]): > 100 µM | LC50 (MCF7 [2]): > 100 µM | GI50 (SF-268 [3]): 98.8 µM | TGI (SF-268 [3]): > 100 µM | GI50 (MCF7 [4]): > 100 µM | TGI (MCF7 [4]): > 100 µM | Rm [5]: 0.176 | GI50 (NCI-H460 [6]): > 100 µM | TGI (NCI-H460 [6]): > 100 µM | inhibition (Rattus norvegicus [7]): inactive | inhibition [8]: 45.5% | LC50 (SF-268 [9]): > 100 µM | IC50 [10]: 330 µM | Activity (Rattus norvegicus [11]): Non-toxic | selectivity ratio [12]: 1

O=C1/C(=C/c2c[nH]cn2)CNC/C1=C\c1c[nH]cn1
LC50 (NCI-H460 [1]): > 100 µM | LC50 (MCF7 [2]): > 100 µM | GI50 (SF-268 [3]): > 100 µM | TGI (SF-268 [3]): > 100 µM | GI50 (MCF7 [4]): > 100 µM | TGI (MCF7 [4]): > 100 µM | Rm [5]: -0.552 | GI50 (NCI-H460 [6]): > 100 µM | TGI (NCI-H460 [6]): > 100 µM | inhibition in vivo at 10 µmol/kg (Rattus norvegicus [7]): 11.5% | inhibition [8]: inactive | inhibition (Glycine max): 36% | LC50 (SF-268 [9]): > 100 µM | Activity (Rattus norvegicus [11]): Non-toxic

O=C1/C(=C/c2c[nH]c3ccccc23)CNC/C1=C\c1c[nH]c2ccccc12
LC50 (NCI-H460 [1]): 8.7 µM | LC50 (MCF7 [2]): 8.2 µM | GI50 (SF-268 [3]): 3.3 µM | TGI (SF-268 [3]): 5.7 µM | GI50 (MCF7 [4]): 3.7 µM | TGI (MCF7 [4]): 6 µM | Rm [5]: 0.597 | GI50 (NCI-H460 [6]): 3.5 µM | TGI (NCI-H460 [6]): 6.1 µM | inhibition in vivo at 10 µmol/kg (Rattus norvegicus [7]): 33% | inhibition [8]: 27.8% | LC50 (SF-268 [9]): 8.2 µM | IC50 [10]: 280 µM | Activity (Rattus norvegicus [11]): Non-toxic | selectivity ratio [12]: 2.5 | selectivity ratio [13]: 2.2 | selectivity ratio [14]: 2.4

COc1ccc2c(c1)c(CC(=O)O)c(C)n2C(=O)c1ccc(Cl)cc1 [INDOMETHACIN]
inhibition in vivo at 10 µmol/kg (Rattus norvegicus [7]): 47%

O=C1/C(=C/c2ccc3[nH]ccc3c2)CNC/C1=C\c1ccc2[nH]ccc2c1
LC50 (NCI-H460 [1]): > 100 µM | LC50 (MCF7 [2]): > 100 µM | GI50 (SF-268 [3]): > 100 µM | TGI (SF-268 [3]): > 100 µM | GI50 (MCF7 [4]): 69.5 µM | TGI (MCF7 [4]): > 100 µM | Rm [5]: 0.166 | GI50 (NCI-H460 [6]): > 100 µM | TGI (NCI-H460 [6]): > 100 µM | inhibition in vivo at 10 µmol/kg (Rattus norvegicus [7]): 36% | inhibition [8]: inactive | LC50 (SF-268 [9]): > 100 µM | IC50 [10]: 410 µM | Activity (Rattus norvegicus [11]): Non-toxic | selectivity ratio [13]: 1.4

COc1cc(/C=C/C(=O)CC(=O)/C=C/c2ccc(O)c(OC)c2)ccc1O [CURCUMIN]
LC50 (NCI-H460 [1]): 83.4 µM | LC50 (MCF7 [2]): 67.2 µM | GI50 (SF-268 [3]): 5.1 µM | TGI (SF-268 [3]): 9.2 µM | GI50 (MCF7 [4]): 4.7 µM | TGI (MCF7 [4]): 8.3 µM | GI50 (NCI-H460 [6]): 16.7 µM | TGI (NCI-H460 [6]): 50.1 µM | inhibition [8]: 12% | inhibition (Glycine max): 38% | LC50 (SF-268 [9]): 61 µM | selectivity ratio [12]: 11.9 | selectivity ratio [13]: 14.2 | selectivity ratio [14]: 5

Cc1ccc(/C=C2\CNC/C(=C\c3ccc(C)s3)C2=O)s1
LC50 (NCI-H460 [1]): > 100 µM | LC50 (MCF7 [2]): > 100 µM | GI50 (SF-268 [3]): 65.2 µM | TGI (SF-268 [3]): > 100 µM | GI50 (MCF7 [4]): 80.7 µM | TGI (MCF7 [4]): > 100 µM | Rm [5]: 0.031 | GI50 (NCI-H460 [6]): 99.3 µM | TGI (NCI-H460 [6]): > 100 µM | inhibition in vivo at 10 µmol/kg (Rattus norvegicus [7]): 62% | inhibition [8]: inactive | inhibition (Glycine max): inactive | LC50 (SF-268 [9]): > 100 µM | Activity (Rattus norvegicus [11]): Non-toxic | selectivity ratio [12]: 1.5 | selectivity ratio [13]: 1.2 | selectivity ratio [14]: 1

O=C1/C(=C/c2ccccc2)CNC/C1=C\c1ccccc1
LC50 (NCI-H460 [1]): 10.3 µM | LC50 (MCF7 [2]): 9 µM | GI50 (SF-268 [3]): 0.9 µM | TGI (SF-268 [3]): 4.7 µM | GI50 (MCF7 [4]): 0.8 µM | TGI (MCF7 [4]): 4.1 µM | Rm [5]: 0.135 | GI50 (NCI-H460 [6]): 2 µM | TGI (NCI-H460 [6]): 6.1 µM | inhibition in vivo at 10 µmol/kg (Rattus norvegicus [7]): 43% | inhibition [8]: 49% | inhibition (Glycine max): 8% | LC50 (SF-268 [9]): 9.1 µM | Activity (Rattus norvegicus [11]): Non-toxic | selectivity ratio [12]: 10 | selectivity ratio [13]: 11.6 | selectivity ratio [14]: 5.2

O=C1/C(=C/c2ccc(OCc3ccc(Br)cc3)cc2)CNC/C1=C\c1ccc(OCc2ccc(Br)cc2)cc1
LC50 (NCI-H460 [1]): > 100 µM | LC50 (MCF7 [2]): > 100 µM | GI50 (SF-268 [3]): > 100 µM | TGI (SF-268 [3]): > 100 µM | GI50 (MCF7 [4]): 49.9 µM | TGI (MCF7 [4]): 96.8 µM | Rm [5]: 0.076 | GI50 (NCI-H460 [6]): > 100 µM | TGI (NCI-H460 [6]): > 100 µM | inhibition in vivo at 10 µmol/kg (Rattus norvegicus [7]): 49% | inhibition [8]: inactive | inhibition (Glycine max): 18% | LC50 (SF-268 [9]): > 100 µM | Activity (Rattus norvegicus [11]): Non-toxic | selectivity ratio [13]: 2

Cc1ccsc1/C=C1\CNC/C(=C\c2sccc2C)C1=O
LC50 (NCI-H460 [1]): > 100 µM | LC50 (MCF7 [2]): > 100 µM | GI50 (SF-268 [3]): 53.8 µM | TGI (SF-268 [3]): > 100 µM | GI50 (MCF7 [4]): 63 µM | TGI (MCF7 [4]): > 100 µM | Rm [5]: -0.03 | GI50 (NCI-H460 [6]): 73.2 µM | TGI (NCI-H460 [6]): > 100 µM | inhibition in vivo at 10 µmol/kg (Rattus norvegicus [7]): 27% | inhibition [8]: 56% | inhibition (Glycine max): inactive | LC50 (SF-268 [9]): > 100 µM | Activity (Rattus norvegicus [11]): Non-toxic | selectivity ratio [12]: 1.9 | selectivity ratio [13]: 1.6 | selectivity ratio [14]: 1.4
